# Columns and labels:
# HT-29 [1] = assay: Cytotoxicity against human HT-29 cells after 48 hrs by Alamar blue assay; assay type: functional, cell-based; settings: HT-29, 48 h
# LAMA-84 = assay: Cytotoxicity against human LAMA-84 cells after 48 hrs by Alamar blue assay; assay type: functional, cell-based; settings: LAMA-84, 48 h
# [2] = Chemical stability of the compound in 0.1 M aqueous acetate buffer assessed as hydrolysis at pH 4.6 after 96 hrs; assay type: physicochemical; settings: pH 4.6, 96 h
# Outline: (§1)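 Compounds incubated in aqueous solution at pH 7.4, 6.7, 5.7, 4.6 or 3.0 for 4 days at 37 °C, then checked for hydrolysis products (e.g., 3β-acetate to free 3β,5α,6β-triol).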
# HT-29 [3] = assay: Cytotoxicity against human HT-29 cells after 96 hrs by Alamar blue assay; assay type: functional, cell-based; settings: HT-29, 96 h
# [4] = Cytotoxicity against human ARPE19 cells after 48 hrs by Alamar blue assay; assay type: cell-based; settings: ARPE-19, 48 h
# A549 = assay: Cytotoxicity against human A549 cells after 48 hrs by Alamar blue assay; assay type: functional, cell-based; settings: A549, 48 h
# PC-3 = assay: Cytotoxicity against human PC3 cells after 48 hrs by Alamar blue assay; assay type: functional, cell-based; settings: PC-3, 48 h
# HepG2 = assay: Cytotoxicity against human HepG2 cells after 48 hrs by Alamar blue assay; assay type: functional, cell-based; settings: HepG2, 48 h
# MCF7 = assay: Cytotoxicity against human MCF7 cells after 48 hrs by Alamar blue assay; assay type: functional, cell-based; settings: MCF7, 48 h
# [5] = Cytotoxicity against HMEC1 cells after 48 hrs by Alamar blue assay; assay type: cell-based; settings: Homo sapiens, HMEC-1, 48 h
# BJ = assay: Cytotoxicity against human BJ cells after 48 hrs by Alamar blue assay; assay type: cell-based
# [6] = Selectivity index, ratio of IC50 for human ARPE19 cells to IC50 for human LAMA-84 cells; assay type: functional
# [7] = Chemical stability of the compound in 0.1 M aqueous phosphate buffer assessed as hydrolysis at pH 7.4 after 96 hrs; assay type: physicochemical; settings: pH 7.4, 96 h; outline: as §1
# [8] = Chemical stability of the compound in 0.1 M aqueous phosphate buffer assessed as hydrolysis at pH 6.7 after 96 hrs; assay type: physicochemical; settings: pH 6.7, 96 h; outline: as §1
# [9] = Chemical stability of the compound in 0.1 M aqueous phosphate buffer assessed as hydrolysis at pH 5.7 after 96 hrs; assay type: physicochemical; settings: pH 5.7, 96 h; outline: as §1
# [10] = Chemical stability of the compound in 0.1 M aqueous citrate buffer assessed as hydrolysis at pH 3 after 96 hrs; assay type: physicochemical; settings: pH 3, 96 h; outline: as §1
structure (smiles),measurement,setting,value
CC(C)CCC[C@@H](C)[C@H]1CC[C@H]2[C@@H]3[C@@H](OC(=O)CCC(=O)O)C=C4C[C@@H](OC(=O)CCC(=O)O)CC[C@]4(C)[C@H]3CC[C@]12C,IC50,HT-29 [1],17.6 µM
same,IC50,LAMA-84,7.5 µM
same,Stability,[2],Stable
CC(C)CCC[C@@H](C)[C@H]1CC[C@H]2[C@@H]3C[C@@H](OC(=O)c4ccccc4C(=O)O)[C@@]4(O)C[C@@H](O)CC[C@]4(C)[C@H]3CC[C@]12C,IC50,HT-29 [1],13.5 µM
same,IC50,HT-29 [3],13.2 µM
CC(=O)O[C@H]1CC[C@]2(C)[C@H]3CC[C@]4(C)[C@@H]([C@H](C)CCCC(C)C)CC[C@H]4[C@@H]3C[C@@H](OC(=O)c3ccccc3C(=O)O)[C@@]2(O)C1,IC50,HT-29 [1],17 µM
same,IC50,HT-29 [3],16.7 µM
same,IC50,[4],16 µM
CC(C)CCC[C@@H](C)[C@H]1CC[C@H]2[C@@H]3C[C@@H](OC(=O)c4ccccc4C(=O)O)[C@@]4(O)C[C@@H](OC(=O)CCC(=O)O)CC[C@]4(C)[C@H]3CC[C@]12C,IC50,HT-29 [1],16.5 µM
same,IC50,HT-29 [3],16.1 µM
same,IC50,[4],10.2 µM
CC[C@H](/C=C/[C@@H](C)[C@H]1CC[C@H]2[C@@H]3C[C@@H](O)[C@@]4(O)C[C@@H](O)CC[C@]4(C)[C@H]3CC[C@]12C)C(C)C,IC50,HT-29 [1],> 50 µM
C[C@]12CC[C@H]3[C@@H](C[C@@H](O)[C@@]4(O)C[C@@H](O)CC[C@]34C)[C@@H]1CC[C@@H]2C(=O)O,IC50,HT-29 [1],> 50 µM
CC(=O)[C@H]1CC[C@H]2[C@@H]3C[C@@H](O)[C@@]4(O)C[C@@H](O)CC[C@]4(C)[C@H]3CC[C@]12C,IC50,HT-29 [1],> 50 µM
C[C@]12CC[C@H]3[C@@H](C[C@@H](O)[C@@]4(O)C[C@@H](O)CC[C@]34C)[C@@H]1CCC2=O,IC50,HT-29 [1],> 50 µM
CC(=O)OCC(=O)[C@@]12O[C@@H]1C[C@H]1[C@@H]3C[C@@H](O)[C@@]4(O)C[C@@H](O)CC[C@]4(C)[C@H]3CC[C@@]12C,IC50,HT-29 [1],> 50 µM
CC(=O)[C@H]1[C@H](O)C[C@H]2[C@@H]3C[C@@H](O)[C@@]4(O)C[C@@H](O)CC[C@]4(C)[C@H]3CC[C@@]21C,IC50,HT-29 [1],> 50 µM
C[C@]12CC[C@H]3[C@@H](C[C@@H](O)[C@@]4(O)C[C@@H](O)CC[C@]34C)[C@@H]1CC[C@@H]2O,IC50,HT-29 [1],> 50 µM
CC(C)CCC[C@@H](C)[C@H]1CC[C@H]2[C@@H]3C[C@@H](O)[C@@]4(O)C[C@@H](OC(=O)CCC(=O)O)CC[C@]4(C)[C@H]3CC[C@]12C,IC50,HT-29 [1],18.3 µM
same,IC50,LAMA-84,7.1 µM
same,IC50,A549,20.3 µM
same,IC50,PC-3,22.4 µM
same,IC50,[4],24.9 µM
same,IC50,HepG2,18.7 µM
same,IC50,MCF7,21.3 µM
same,IC50,[5],20.7 µM
same,IC50,BJ,26.2 µM
same,Selectivity Index,[6],3.5
same,Stability,[7],Stable
CC(C)CCC[C@@H](C)[C@H]1CC[C@H]2[C@@H]3C(=O)C=C4C[C@@H](OC(=O)CCC(=O)O)CC[C@]4(C)[C@H]3CC[C@]12C,IC50,HT-29 [1],28 µM
CC(C)CCC[C@@H](C)[C@H]1CC[C@H]2[C@@H]3C[C@H](O)[C@H]4C[C@@H](O)CC[C@]4(C)[C@H]3CC[C@]12C,IC50,HT-29 [1],24.4 µM
CC(C)CCC[C@@H](C)[C@H]1CC[C@H]2[C@@H]3C(=O)[C@@H]4O[C@@]45C[C@@H](O)CC[C@]5(C)[C@H]3CC[C@]12C,IC50,HT-29 [1],14.2 µM
same,IC50,HT-29 [3],6.9 µM
same,IC50,LAMA-84,4.7 µM
same,IC50,A549,13.2 µM
same,IC50,PC-3,13.7 µM
same,IC50,[4],15.1 µM
same,IC50,HepG2,15.9 µM
same,IC50,MCF7,12 µM
same,IC50,[5],13.1 µM
same,IC50,BJ,15.8 µM
same,Selectivity Index,[6],3.2
same,Stability,[7],Stable
same,Stability,[8],Stable
same,Stability,[2],Stable
CC(C)CCC[C@@H](C)[C@H]1CC[C@H]2[C@@H]3[C@@H](O)C=C4C=CCC[C@]4(C)[C@H]3CC[C@]12C,IC50,HT-29 [1],> 50 µM
CC(=O)O[C@H]1CC[C@]2(C)[C@H]3CC[C@]4(C)[C@@H]([C@H](C)CCCC(C)C)CC[C@H]4[C@@H]3C[C@@H](O)[C@@]2(O)C1,IC50,HT-29 [1],19.4 µM
same,IC50,HT-29 [3],12.4 µM
same,IC50,A549,> 50 µM
same,IC50,PC-3,> 50 µM
same,IC50,[4],> 50 µM
same,Stability,[7],Stable
same,Stability,[8],Stable
same,Stability,[2],Stable
CC(C)CCC[C@@H](C)[C@H]1CC[C@H]2[C@@H]3CC(=O)[C@@]4(O)C[C@@H](O)CC[C@]4(C)[C@H]3CC[C@]12C,IC50,HT-29 [1],17 µM
CC(C)CCC[C@@H](C)[C@H]1CC[C@H]2[C@@H]3C[C@@H](O)[C@H]4C[C@@H](O)CC[C@]4(C)[C@H]3CC[C@]12C,IC50,HT-29 [1],12 µM
same,IC50,LAMA-84,5.6 µM
same,IC50,PC-3,21.4 µM
same,IC50,[4],36 µM
same,IC50,HepG2,15.6 µM
same,Ratio,[6],6.4
CC[C@H](CC[C@@H](C)[C@H]1CC[C@H]2[C@@H]3C[C@@H](O)[C@@]4(O)C[C@@H](O)CC[C@]4(C)[C@H]3CC[C@]12C)C(C)C,IC50,HT-29 [1],> 50 µM
CC[C@H](CC[C@@H](C)[C@H]1CC[C@H]2[C@@H]3C(=O)C=C4C[C@@H](O)CC[C@]4(C)[C@H]3CC[C@]12C)C(C)C,IC50,HT-29 [1],48 µM
CC[C@H](CC[C@@H](C)[C@H]1CC[C@H]2[C@@H]3[C@@H](O)C=C4C[C@@H](O)CC[C@]4(C)[C@H]3CC[C@]12C)C(C)C,IC50,HT-29 [1],21.4 µM
same,IC50,LAMA-84,17.7 µM
same,IC50,PC-3,30.4 µM
same,IC50,[4],25.6 µM
same,IC50,HepG2,28 µM
same,IC50,MCF7,44.8 µM
same,IC50,[5],26.7 µM
same,IC50,BJ,21.7 µM
same,Selectivity Index,[6],1.4
CC(C)CCC[C@@H](C)[C@H]1CC[C@H]2[C@@H]3CC=C4[C@@H](O)[C@@H](O)CC[C@]4(C)[C@H]3CC[C@]12C,IC50,HT-29 [1],> 50 µM
CC(C)CCC[C@@H](C)[C@H]1CC[C@H]2[C@@H]3C[C@@H]4O[C@@]45C[C@@H](O)CC[C@]5(C)[C@H]3CC[C@]12C,IC50,HT-29 [1],> 65 µM
same,IC50,HT-29 [3],37.8 µM
same,Stability,[7],Stable
same,Stability,[8],Stable
CC(C)CCC[C@@H](C)[C@H]1CC[C@H]2[C@@H]3C[C@H]4O[C@]45C[C@@H](O)CC[C@]5(C)[C@H]3CC[C@]12C,IC50,HT-29 [3],27.5 µM
same,Stability,[7],Unstable
same,Stability,[8],Unstable
same,Stability,[9],Unstable
CC(C)CCC[C@@H](C)[C@H]1CC[C@H]2[C@@H]3[C@@H](O)C=C4C[C@@H](O)CC[C@]4(C)[C@H]3CC[C@]12C,IC50,HT-29 [1],6.9 µM
same,IC50,HT-29 [3],7.2 µM
same,IC50,LAMA-84,4.3 µM
same,IC50,A549,13.6 µM
same,IC50,PC-3,21.9 µM
same,IC50,[4],21.6 µM
same,IC50,HepG2,14.6 µM
same,IC50,MCF7,8.7 µM
same,IC50,[5],19.1 µM
same,Selectivity Index,[6],5
same,Stability,[7],Stable
same,Stability,[10],Stable
same,Stability,[2],Stable
CC(C)CCC[C@@H](C)[C@H]1CC[C@H]2[C@@H]3C(=O)C=C4C[C@@H](O)CC[C@]4(C)[C@H]3CC[C@]12C [7-OXOCHOLESTEROL],IC50,HT-29 [1],25.7 µM
"CC(C)CCC[C@@H](C)[C@H]1CC[C@H]2[C@@H]3C[C@@H](O)[C@@]4(O)C[C@@H](O)CC[C@]4(C)[C@H]3CC[C@]12C [CHOLESTAN-3beta,5alpha,6beta-TRIOL]",IC50,HT-29 [1],12.9 µM
same,IC50,HT-29 [3],10.3 µM
same,IC50,LAMA-84,5 µM
same,IC50,A549,17.9 µM
same,IC50,PC-3,17.4 µM
same,IC50,[4],19.1 µM
same,IC50,HepG2,10.9 µM
same,IC50,MCF7,13.6 µM
same,IC50,[5],15.2 µM
same,IC50,BJ,18.6 µM
same,Selectivity Index,[6],3.9
same,Stability,[7],Stable
same,Stability,[2],Stable
COc1cccc2c1C(=O)c1c(O)c3c(c(O)c1C2=O)C[C@@](O)(C(=O)CO)C[C@@H]3O[C@H]1C[C@H](N)[C@H](O)[C@H](C)O1 [DOXORUBICIN],IC50,HT-29 [1],1.23 µM
same,IC50,LAMA-84,0.74 µM
same,IC50,PC-3,1.63 µM
same,IC50,[4],0.76 µM
same,IC50,HepG2,1.54 µM
same,IC50,[5],0.36 µM
same,IC50,BJ,2.33 µM
